# Screens deposited in PubChem by several laboratories.
# Rows were chosen to be rich in hits. Some 0.72% of all compounds tested hit in one or more screens of this group.
# ABCB1 inh: inhibitors of human ABCB1 transporter, ABCG2 counter-screen; P08183; CCRF-Adr cells, JC-1 efflux, flow cytometry; inhibition, % at 6.6 µM; actives 0.067% (n = 190,000); AID 1326; in the data active means inhibition above about 40%;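 further: 0% = vehicle and 100% = reference inhibitor; higher value means more JC-1 retained so stronger ABCB1 efflux block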
# DTT redox prof: compounds producing H2O2 with reducing agent – biochemical, NIH compound library profiling, artefact control for MLSCN library redox annotation, primary screen; DTT-dependent redox cycling H2O2, phenol red/HRP absorbance; 100% = 100 µM peroxide control, 0% = buffer; activation, % at 10 µM; actives 0.03% (n = 200,000); AID 878;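 active means activation of at least 50% relative to the plate's high and low controls in the primary single-dose screen; inactive means activation below 50%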;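 further: compound incubated with DTT at 0.8 mM final as the reducing agent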
# ABCG2 block: inhibitors of human ABCG2 transporter, ABCB1 counter-screen; Q9UNQ0; IgMXP3 cells, JC-1 efflux, flow cytometry; inhibition, % at 6.6 µM; actives 0.1% (n = 190,000);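 active means inhibition above 80%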;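 further: 0% = DMSO and 100% = nicardipine control wells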
#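 Incubation: cells with compound and JC-1, 10 min at 25 °C, rotating, no wash / Test system: IgMXP3 (ABCG2) plus far-red-tagged CCRF-Adr (ABCB1) cells / Compound dosing: one concentration, 6.6 µM final / Also added: JC-1 fluorescent substrate / Evaluation: efflux inhibition in percent versus controls / Detection: flow cytometry, 530 nm JC-1 signal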
# Avidin fluor: avidin bead compound fluorescence profile. Avidin beads, compound fluorescence 488/530 nm, flow cytometry; stronger effect = higher value. fluorescence (KMESF) at 10 µM. actives 0.38% (n = 220,000); in the data active means fluorescence above about 47
# GSH fluor: compound fluoresces at 488/530 nm on GSH beads. GSH beads flow cytometry, compound fluorescence 488/530 nm; stronger effect = higher value. fluorescence (KMESF) at 10 µM. actives 0.25% (n = 190,000); in the data active means fluorescence above about 89;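 further: glutathione beads carrying GST-tagged Bcl family fusion proteins plus one bare bead set; values are compound well signal with DMSO vehicle wells as background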
# Active calls of the source: *; · = no result shown.
SMILES,ABCB1 inh,DTT redox prof,ABCG2 block,Avidin fluor,GSH fluor
CCN(CC)CCN1C(=O)C(O)=C(C(=O)c2cc3cccc(OC)c3o2)C1c1cccs1 (stereo not given),·,·,·,4,·
CCCS(=O)(=O)N1CCCC(C(=O)NCCCN2CCN(c3ccccc3F)CC2)C1 (stereo not given),0.6,2.5,2.4,19,7
Cc1sc2ncnc(NCc3ccccc3)c2c1C,0.8,0.7,10.3,12,25
Fc1ccc(NC(=S)N/N=C/c2ccc(F)c(F)c2)cc1,0.3,0.2,1.3,80*,22
O=S(=O)(c1ccccc1)N(CC1CO1)c1cccc2ccccc12 (stereo not given),0.5,-0.9,0.8,12,57
CC(C)C(=O)NNC(=O)CN1CCN(c2nc(-c3ccccc3)cs2)CC1,-0.1,-0.1,0.2,10,9
CCCCOc1ccc(S(=O)(=O)Nc2ccc(NC(C)=O)cc2)cc1,0.1,2.3,0.7,5,129*
CCCCCC1CCC(c2ccc(/C(N)=N/O)cc2)CC1 (stereo not given),·,·,·,4,·
CNC1(c2nnnn2-c2ccccc2C)CCOC(C)(C)C1 (stereo not given),·,·,·,9,·
C[C@@]12CC(=O)NC1N(C(=O)c1ccccc1)C(c1ccccc1OC(=O)c1ccccc1)C2 (stereo not given in full),1.2,0.0,4.8,7,250*
CS(=O)(=O)N1CCN(c2ccc([N+](=O)[O-])c(NCc3ccc(Cl)cc3)c2)CC1,0.5,-0.5,2.5,15,99*
COc1ccccc1-c1nnc(NC(=O)CSc2nncn2C)s1,-0.3,-1.1,5.7,10,9
O=C(Cc1ccccc1[N+](=O)[O-])NCc1ccco1,0.2,0.7,13.2,5,24
Cc1cccc2cc(C#N)c(NCCCNS(=O)(=O)c3ccc(Cl)cc3)nc12,·,·,·,8,·
COC(=O)Cc1c(C)nc2nc(NCc3ccc(Cl)cc3)[nH]n2c1=O,0.3,0.4,1.8,86*,15
CCCn1c(SCC(=O)N2CCCC2)nc2c1c(=O)n(C)c(=O)n2C,1.0,-1.4,2.6,77*,9
Cc1ccc(C(CC(=O)NCCCN(C)C)c2ccc(OC(C)C)cc2)cc1 (stereo not given),·,·,·,4,·
Cc1cc(/C=N/Nc2nc(N3CCOCC3)nc(N3CCOCC3)n2)c(C)n1-c1ccccc1,0.6,0.3,1.8,58*,21
CCCc1nn(C)c2c(=O)[nH]c(-c3cc(S(=O)(=O)NC)ccc3OCC)nc12,·,·,·,3,·
CCN(CC)CCNc1nc(-c2ccco2)c2c(c1C#N)CC(C)(C)OC2,0.4,-3.0,1.9,48*,15
Cc1ccc(Nc2c(-c3ccc(N(C)C)cc3)nc3ncccn23)cc1,·,·,·,14,·
Cc1c(-c2ccccc2)[n+](=O)c2c(n1[O-])CCCC2,·,·,·,8,·
O=c1cc(Cn2ccnc2)c2cc3c(cc2o1)CCC3,0.9,-1.1,22.1,11,26
COc1cc(N2CN=c3s/c(=C\c4ccccn4)c(=O)n3C2)cc(OC)c1OC,0.1,-0.9,1.1,9,265*
CC(C)(C)c1ccc(C(=O)NNc2cc(N3CCCCC3)nc(N3CCCCC3)n2)cc1,0.2,-6.7,1.3,175*,119*
SMILES,ABCB1 inh,DTT redox prof,ABCG2 block,Avidin fluor,GSH fluor
CCCc1cc(-n2ccnc2)n2c(nc3ccccc32)c1C#N,2.3,-3.7,8.6,84*,150*
Cc1nn(Cc2ccc(Cl)cc2)c(C)c1NC(=O)c1cc(-c2ccco2)on1,0.9,-0.7,2.4,13,32
Cc1nnc(NC(=O)CSc2nnc(CCc3nc4ccccc4[nH]3)n2C)s1,0.0,1.2,0.0,8,5
O=C1COc2ccc(C(=O)COC(=O)Cn3cnc4ccccc43)cc2N1,0.1,-0.7,0.8,7,272*
Cc1cc(C)c(C(=O)OCCNC(=O)c2cccnc2)cc1C,0.8,0.5,24.1,215*,37
CCCCN1CC(O)=C(c2nc3ccccc3s2)C1=N,1.8,0.3,4.2,110*,25
Cc1ccc(NC(=O)c2ccc3c(c2)C(=O)N(CC2CCCO2)C3=O)cc1C (stereo not given),0.5,-1.5,4.1,7,9
COC(=O)C1=C(N)Oc2cc(C)n(Cc3cccnc3)c(=O)c2C1c1cc(OC)ccc1OC (stereo not given),-2.1,2.1,-3.0,6,31
Cc1nn(Cc2cccc(F)c2)c(C)c1NC(=O)c1c(Cl)cnn1C,0.4,0.0,0.0,3,6
COC(=O)C1=C(C(=O)OC)[C@@H]2N(Cc3ccccc3)c3ccccc3[C@@]23C[C@@H](CO)N(C(=O)NC2CCCC2)C3=N1,·,·,·,7,·
CN=C(Nc1ccc(C(=O)OC)s1)c1ccc(Cl)cc1,-1.2,0.0,2.8,15,14
CC(C(=O)N1c2ccc(F)cc2CCC1C)N1C(=O)c2ccccc2C1=O (stereo not given),1.0,-3.8,2.7,48*,17
CCOC(=O)/C(C#N)=C/Nc1cc(OC)ccc1OC,-1.3,-0.9,20.8,4,9
O=C(c1cnsn1)N1CCN(c2ccccc2)CC1,1.4,1.4,6.7,163*,23
CN1CC(=O)N(CC(=O)NCc2ccc3c(c2)OCO3)C1=O,0.8,0.6,3.0,8,283*
COC(=O)c1cc(OC)c(OC)c(OC)c1N,0.6,-1.4,2.2,7,259*
O=[N+]([O-])c1ccc(Sc2ncc3ccccn23)nc1,·,·,·,6,·
CCCNC(=O)N1CCN(Cc2ccco2)CC1,-0.6,0.5,1.1,7,18
COc1ccc(-c2cc(C(=O)Nc3c(C)nn(Cc4ccc(Cl)cc4)c3C)no2)cc1,0.8,0.3,12.9,50*,49
O=C1OCC2=C1C(c1ccccc1)CC(=O)N2c1ccccc1 (stereo not given),1.1,-0.2,4.5,10,19
CCOc1ccc2nc(NC(=O)c3ccoc3C)sc2c1,-0.4,1.5,41.2,56*,35
CCC(CC)NC(=O)COC(=O)c1cccc(C)c1O,0.1,0.2,0.4,4,262*
CCOC(=O)C1(Cc2ccccc2C)CCCN(C(=O)c2cc(CC)nn2C)C1 (stereo not given),1.6,-0.4,3.8,12,16
COC(=O)CSc1nc(N2CCCCC2)c2c(c1C#N)CCCC2,1.4,-3.7,6.7,9,21
CCc1ccc(-c2nc(NC(=S)NC(=O)c3cccs3)sc2C)cc1,0.5,0.1,3.2,57*,24
CCc1cc2cc(C)ccc2nc1SCC(=O)N1CCN(C(=O)c2ccco2)CC1,1.8,1.7,4.8,7,254*
Cc1noc(/C=C/c2ccc(-c3ccccc3Cl)o2)c1[N+](=O)[O-],8.5,0.1,15.2,57*,30
O=C(c1ccc(Cl)cc1)c1ccc(CN2C(=O)c3ccccc3C2=O)o1,0.1,2.3,0.0,7,4
NC(=O)NC(Cc1ccccc1)C(=O)Nc1ccc(S(N)(=O)=O)cc1 (stereo not given),0.2,-0.6,1.3,7,253*
